Source: PubChem BioAssay
Measles CPE – protection of cells from measles virus | AID 841 | Measles virus-infected cells, CPE protection, absorbance | actives 1.5% (n = 140,000) | protection (pct of control), % at 4 µM; in the data active = protection mostly above about 24%, no sharp cut-off; inactive = mostly below about 26%
Redox H2O2 prof – compounds producing H2O2 with reducing agent – biochemical, NIH compound library profiling, artefact control for MLSCN library redox annotation, primary screen; activation, % at 10 µM; actives 0.03% (n = 200,000); DTT-dependent redox cycling H2O2, phenol red/HRP absorbance; 100% = 100 µM peroxide control, 0% = buffer;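 active = activation of at least 50% relative to the plate's high and low controls in the primary single-dose screen; inactive = activation below 50%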;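 also: compound incubated with DTT at 0.8 mM final as the reducing agent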
FLuc inhib CS – inhibits firefly luciferase, flagging false hits in luciferase inhibition screens. P08659. ATPLite firefly luciferase biochemical luminescence, 10 min. inhibition, % at 10 µM. actives 1.5% (n = 200,000). AID 1006;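 active = inhibition above about 50% when tested at 10 µM, limit read from the data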
ABCB1 block – human ABCB1 inhibition, ABCG2 as counter-screen | CCRF-Adr cells, JC-1 efflux, flow cytometry | inhibition, % at 6.6 µM | actives 0.067% (n = 190,000); in the data active = inhibition above about 40%;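 also: 0% = vehicle and 100% = reference inhibitor; higher value means more JC-1 retained so stronger ABCB1 efflux block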
ABCG2 inh – inhibitors of human ABCG2 transporter, ABCB1 counter-screen; IgMXP3 cells, JC-1 efflux, flow cytometry; inhibition, % at 6.6 µM; Q9UNQ0; actives 0.1% (n = 190,000); AID 1325;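 active = inhibition above 80%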;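 also: 0% = DMSO and 100% = nicardipine control wells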
Target sequence (Q9UNQ0 whole entry, looked up): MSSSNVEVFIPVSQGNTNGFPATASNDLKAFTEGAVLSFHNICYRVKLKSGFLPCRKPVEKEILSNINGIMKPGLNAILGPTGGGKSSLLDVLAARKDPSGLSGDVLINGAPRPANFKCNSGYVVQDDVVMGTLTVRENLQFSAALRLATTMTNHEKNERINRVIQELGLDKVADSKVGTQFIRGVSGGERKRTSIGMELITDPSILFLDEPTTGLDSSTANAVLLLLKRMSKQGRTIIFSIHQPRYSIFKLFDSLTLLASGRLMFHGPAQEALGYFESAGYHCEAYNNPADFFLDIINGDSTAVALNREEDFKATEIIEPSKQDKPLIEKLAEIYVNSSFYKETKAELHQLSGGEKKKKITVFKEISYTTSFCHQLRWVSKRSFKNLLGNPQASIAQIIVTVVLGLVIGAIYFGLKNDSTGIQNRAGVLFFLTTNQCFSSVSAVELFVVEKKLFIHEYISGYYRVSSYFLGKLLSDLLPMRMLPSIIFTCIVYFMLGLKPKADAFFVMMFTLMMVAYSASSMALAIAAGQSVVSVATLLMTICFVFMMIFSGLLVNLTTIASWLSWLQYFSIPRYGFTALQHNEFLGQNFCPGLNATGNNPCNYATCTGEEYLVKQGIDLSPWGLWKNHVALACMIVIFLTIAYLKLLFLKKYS
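System: two drug-resistant human cell lines, ABCG2 and ABCB1; controls: nicardipine high and DMSO low controls; times: 10 min exposure at 25 °C with rotation, no wash; detection: flow cytometry of retained JC-1 fluorescence; read-out basis: percent efflux inhibition, scaled nicardipine 100% to DMSO 0%; doses: one concentration, 6.6 µM final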
FLuc stim CS – firefly luciferase counter-screen for stimulation assays; P08659; ATPlite luciferase biochemical, luminescence, 10 min; 0 = ATP-free wells, 1 = DMSO control; activation factor at 10 µM; 200,000 tested, under 10 active;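 active = luciferase activation factor, scaled between plate controls, of at least 2 with compound at 10 µM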
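System: Luciferase/luciferin detection reagent, cell-free biochemical luciferase assay | Medium: PBS buffer for ATP | Dosing: Test compounds dosed from 2 mM stocks in 100% DMSO | Timing: 10 min at ambient temperature | Signal: Luminescence measurement of luciferase light output | Evaluation: Luciferase activation, seen as luminescence increase over controls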
* = called active by the depositor; x = not tested or not shown. Compounds with a hit are over-represented: about 2.7% of the library has one in this group of screens.

SMILES	Measles CPE	Redox H2O2 prof	FLuc inhib CS	ABCB1 block	ABCG2 inh	FLuc stim CS
N#C/C(=C/c1ccc2c(c1)OCO2)C(=O)Nc1ccc(O)cc1	x	-2.3	60.2*	0.1	3.6	0.4
Cc1cc(C)cc(CC(Cc2nc3ccccc3[nH]2)c2nc3ccccc3[nH]2)c1 (configuration not stated)	36.5*	1.3	-3.4	4.3	17.4	1
Cc1[nH]c2ccccc2c1C(O)CN1CCN(c2cccc(C(F)(F)F)c2)CC1 (configuration not stated)	5.4	1.8	-5.6	1.3	2.3	1.1
CC(C)(C)CC(=O)O/N=C(\N)c1ccccn1	4.1	0.0	51.1*	0.1	7.6	0.5
COc1ccc(OCCC(=O)Nc2nccs2)cc1	x	0.3	8.4	1.0	18.6	0.9
O=c1c2ccccc2nc(-c2ccc(Cl)cc2)n1C1CCS(=O)(=O)C1 (configuration not stated)	x	-3.8	x	x	x	x
Cc1ccccc1C(=O)N/N=C/c1ccccn1	2.6	-0.2	54.3*	-0.1	-0.1	0.5
O=c1[nH]c(CSc2ccccn2)nc2c1oc1ccccc12	x	0.5	60.9*	0.7	4.2	0.4
Cc1nn(-c2nc3ccccc3[nH]2)c(=O)c2ccccc12	x	0.1	97.2*	1.7	4.3	0
CC(C)C(=O)Nc1ccccc1C(=O)OCC(=O)c1ccc2c(c1)OCCO2	15.0	0.0	61.9*	0.1	0.1	0.4
C(=C\c1ccccc1)/C=N/Nc1nc2ccccc2[nH]1	5.5	0.6	63.1*	-0.3	-0.2	0.4
O=C(Cn1cnc2c(nnn2-c2ccccc2)c1=O)N1CCCc2ccccc21	53.1*	-0.2	-1.8	0.1	0.8	1
C=CCn1c(C)cc(C(=O)CSc2nc3ccccc3[nH]2)c1C	9.7	-4.2	54.8*	1.8	12.0	0.5
c1coc(-c2nc3ccccc3nc2-c2ccco2)c1	40.6*	-0.1	2.8	-0.6	-0.9	1
Cc1c(/C=C/C(=O)c2cccs2)cnn1C	22.2	0.5	42.7	1.4	3.4	0.6
Cc1c(N=C2NC(=O)C(CC(=O)Nc3ccccc3)S2)c(=O)n(-c2ccccc2)n1C (configuration not stated)	37.9*	0.2	-2.8	-0.3	-0.5	1
c1cn2cc(-c3ccc4c(c3)OCO4)nc2s1	11.2	-0.7	78.0*	0.1	1.0	0.2
COc1ccc(C(=O)N2CCc3ccccc32)cc1	27.7*	2.0	7.3	0.4	10.1	0.9
O=C(NCCCO)c1nc2ccccc2s1	13.1	0.4	-3.7	-0.2	0.1	1
CCc1nc(Nc2ccncc2)c2oc3ccccc3c2n1	3.1	-9.8	-8.9	0.3	0.8	1.1
Cc1ccc(Nc2nnc(SCC(=O)N(C)C3CCS(=O)(=O)C3)s2)cc1 (configuration not stated)	x	-0.3	76.5*	-0.2	0.0	0.2
O=C(NC1=NCCS1)c1sc2cc(Cl)cc(Cl)c2c1Cl	24.1	0.7	-7.1	-0.5	-1.0	1.1
CCCn1c(N2CCN(C)CC2)nc2c1c(=O)[nH]c(=O)n2C	15.9	0.3	-3.2	1.2	2.5	1
COc1cc2c(cc1OC)C(c1cc3cc4c(cc3[nH]c1=O)OCO4)N(C(=O)C(C)C)CC2 (configuration not stated)	4.0	0.6	-1.8	0.5	1.4	1
CN(C)S(=O)(=O)c1cccn1-c1ncc(C(F)(F)F)cc1Cl	43.1*	-3.3	-3.6	1.1	4.8	1
SMILES	Measles CPE	Redox H2O2 prof	FLuc inhib CS	ABCB1 block	ABCG2 inh	FLuc stim CS
COC(=O)c1nc2ccc(N3CCOCC3)cc2c(C)c1C(=O)OC	x	-1.6	87.1*	0.7	4.2	0.1
Cc1cc(SCC(=O)c2cccs2)n2nc(C)c(-c3ccccc3)c2n1	59.6*	0.1	2.7	-1.6	-8.7	1
CN(C)c1ccc(C=Nc2ccccc2C(N)=O)cc1	5.5	1.6	89.4*	0.3	8.1	0.1
Clc1ccc(-c2nnc(NC3=NCCCCC3)o2)cc1	17.3	-0.8	77.6*	0.5	5.2	0.2
CN(C)c1ccc(NC(=O)Oc2ccccc2)cc1	7.6	-0.3	74.0*	-0.5	-1.3	0.3
O=C(N/N=C\c1ccncc1)c1ccccc1O	x	-0.3	68.8*	0.5	10.3	0.3
Oc1ccc(Nc2nc3ccccc3nc2Nc2ccc(O)cc2)cc1	17.3	0.9	-4.5	-0.3	-2.3	1
Cc1noc(C)c1COC(=O)CCOc1ccccc1	14.9	2.2	-2.9	-0.2	0.0	1
C(=N\Nc1nc2ccccc2[nH]1)/c1ccccc1	x	-0.6	34.3	0.9	5.0	0.7
COc1cccc(/C=C/C(=O)Nc2ccc3c(c2)OCCO3)c1OC	x	-1.8	92.6*	0.1	0.2	0.1
CCOC(=O)c1c(C2CC2)csc1NC(C)=O	35.9*	-0.2	-1.6	0.1	0.9	1
O=C1C(=C2SCCCS2)CC/C1=C\c1ccc(F)cc1	43.6*	9.3	93.1*	0.2	4.0	0.1
COC(=O)c1ccccc1NC(=S)NC(=O)c1ccc2ccccc2c1	3.8	-0.1	-5.2	-0.3	-1.1	1.1
COc1ccc(C(=O)O/N=C(/C)c2cccs2)cc1	5.4	0.2	95.9*	0.4	3.4	0
CCN(CC)S(=O)(=O)c1cc(C(=O)Nc2ccccc2C(=O)O)ccc1OC	10.9	0.4	59.3*	1.2	7.2	0.4
Cc1cccc(-n2c(SCC(=O)Nc3ncc(Cl)cc3Cl)nc3ccccc32)c1	42.8*	-0.4	-3.5	16.5	6.0	1
COc1ccc(NC(=O)N2CCc3ccccc32)cc1	27.4	0.1	84.9*	-0.6	3.0	0.2
Cc1cc(O)c(/C=N/Nc2ccc(Cl)cc2)c(=O)o1	0.9	-3.5	89.2*	-0.5	2.6	0.1
O=C1CCC(=O)N1CC(=O)N(c1ccccc1)c1ccccc1	x	-0.5	-2.6	-0.2	-1.5	1
Cc1sc2ncnc(SCC(=O)N(C)C3CCS(=O)(=O)C3)c2c1C (configuration not stated)	x	-0.2	-5.5	0.6	6.8	1.1
Cn1nccc1C(=O)Nc1ccc2c(c1)OCCO2	x	0.6	43.5	-0.2	3.7	0.6
O=C(Cn1c(=O)n(-c2ccc(F)cc2)c(=O)c2sccc21)c1ccccc1	12.6	-0.1	0.3	-0.3	0.1	1
CCn1c(SCC(=O)N/N=C(\C)c2ccco2)nnc1-c1ccccc1	x	-0.6	-7.0	0.1	1.3	1.1
Cc1ccc(OCC(=O)N2CCCc3ccccc32)cc1	14.7	0.5	4.0	0.9	2.5	1
Cc1cc(N)n(-c2nc(-c3cccnc3)nc3ccccc23)n1	-0.4	2.1	-4.5	1.4	10.3	1
